MT1-MMP act inh: MT1-MMP (human) activation inhibition; HT1080 RFP-PRO-GFP cells, GFP/RFP ratio fluorescence, overnight; percent of plate control window, DMSO zero; GFP/RFP ratio change, % at 20 µM; 0.061% of 360,000 active; AID 651647;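 active = GFP/RFP ratio change of at least 30% with cell ATP level not reduced by more than half and red fluorescence within 50% of control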
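Assay system – RFP-PRO-GFP reporter HT1080 cells · Compound dosing – single dose of 20 µM compound, 1% DMSO final · Incubation – overnight compound exposure at 37 °C · Measure – GFP/RFP fluorescence ratio · Benchmarks – DMSO wells and RFP-L50D-GFP cells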
TMEM16A inh: inhibitors of mouse TMEM16A calcium-activated chloride channel | 1.2% of 310,000 active | Q8BHY3 | HEK293 TMEM16A/YFP iodide influx fluorescence, ionomycin | normalized B-score (activity score, 25-100; higher = stronger inhibition) at 10 µM;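 active = ratio plate-corrected score three or more library SD toward inhibition, starting fluorescence score within five deviations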;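 note: score derived from kinetic fluorescence span divided by baseline fluorescence per well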
DAGLB inh: blocks human DAGLB lipase activity; 0.059% of 340,000 active; Q8NCG7; inhibition, % at 5.17 µM; HEK293T DAGLB membrane lysate, EnzChek fluorogenic substrate; in the data active = inhibition above about 34%;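 note: 0% = enzyme with vehicle and 100% = wells lacking enzyme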
Target sequence (Q8NCG7 whole entry, looked up): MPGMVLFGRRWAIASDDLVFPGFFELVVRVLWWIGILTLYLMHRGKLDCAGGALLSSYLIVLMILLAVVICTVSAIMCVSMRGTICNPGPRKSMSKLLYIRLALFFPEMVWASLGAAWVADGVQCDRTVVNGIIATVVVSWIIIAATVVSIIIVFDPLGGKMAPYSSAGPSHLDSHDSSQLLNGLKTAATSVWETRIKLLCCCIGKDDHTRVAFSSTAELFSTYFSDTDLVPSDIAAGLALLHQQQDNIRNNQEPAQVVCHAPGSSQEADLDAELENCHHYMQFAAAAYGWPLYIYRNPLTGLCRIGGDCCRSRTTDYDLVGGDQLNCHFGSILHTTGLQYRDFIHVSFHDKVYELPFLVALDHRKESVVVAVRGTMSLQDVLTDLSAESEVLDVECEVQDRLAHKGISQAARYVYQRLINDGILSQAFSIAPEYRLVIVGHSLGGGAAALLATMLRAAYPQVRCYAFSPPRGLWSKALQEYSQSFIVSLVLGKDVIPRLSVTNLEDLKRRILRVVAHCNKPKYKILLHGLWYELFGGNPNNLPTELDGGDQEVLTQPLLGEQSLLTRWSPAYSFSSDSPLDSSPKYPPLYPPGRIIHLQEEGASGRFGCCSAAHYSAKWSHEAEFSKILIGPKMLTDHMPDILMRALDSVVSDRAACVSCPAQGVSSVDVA
TMEM16A act: activates or potentiates the mouse TMEM16A chloride channel; 0.3% of 340,000 active; HEK293 TMEM16A/YFP-H148Q/I152L, iodide quench fluorescence; hits give low values; B-score at 10 µM; Q8BHY3;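 active = fluorescence-ratio B-score plate-corrected deviation score at least 3 library SD below zero, with starting fluorescence score within 5 deviations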;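 note: channel opened by trigger with iodide after compound preincubation; score built on the fluorescence ratio of max minus min over baseline; more negative score means more quench and so TMEM16A activation or potentiation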
The depositor's hits bear a star. This is a sample that favours compounds with a hit; in the whole collection about 1.3% have one here.

Results for CC1=NOC(=O)/C1=C\c1ccc(-c2cccc(Cl)c2)o1 ?
MT1-MMP act inh: -7; TMEM16A inh: 100*; DAGLB inh: 28; TMEM16A act: inactive

How did Cc1onc(-c2ccccc2Cl)c1C(=O)NC(=S)NCC(=O)c1ccccc1 do in these assays?
MT1-MMP act inh: 7; TMEM16A inh: inactive; DAGLB inh: -3; TMEM16A act: -9*

Results for O=C(NCC1CCCO1)C1CCN(C2CCN(C(=O)CC3CCCC3)CC2)CC1 (stereo not given) ?
MT1-MMP act inh: 6; TMEM16A inh: inactive; DAGLB inh: -3; TMEM16A act: -6.6*

How did COc1ccc(NS(=O)(=O)c2ccc(N3CCOCC3)c(N)c2)cc1 do in these assays?
MT1-MMP act inh: 9; DAGLB inh: 0; TMEM16A act: inactive

How did CCc1ccccc1NC(=O)CN1CCN(C(=O)CNC(=O)c2ccc(N3CCCC3=O)cc2)CC1 do in these assays?
MT1-MMP act inh: -1; DAGLB inh: 2; TMEM16A act: inactive

What do the screens show for `CCOC(=O)CSc1nnc(NC(=O)c2cccc(S(=O)(=O)N3CCCCCC3)c2)s1`?
MT1-MMP act inh: 9; TMEM16A inh: 25*; DAGLB inh: 1; TMEM16A act: inactive

How did O=C(CSc1n[nH]c(-c2ccccc2O)n1)N1CCCc2ccccc21 do in these assays?
MT1-MMP act inh: 3; TMEM16A inh: inactive; DAGLB inh: 2; TMEM16A act: inactive

How did CC1N(O)C(c2ccc(Cl)cc2Cl)N(O)C1(C)C (stereo not given) do in these assays?
MT1-MMP act inh: -2; TMEM16A inh: inactive; DAGLB inh: -3; TMEM16A act: inactive

Results for Cc1ccccc1OCC(=O)Nc1ccc(Cc2ccncc2)cc1 ?
MT1-MMP act inh: -6; TMEM16A inh: inactive; DAGLB inh: -2; TMEM16A act: inactive

What do the screens show for `COc1ccc(NC(=O)c2ccc(CN3CCc4ccccc4C3)cc2)c(OC)c1`?
MT1-MMP act inh: 3; TMEM16A inh: inactive; DAGLB inh: -6; TMEM16A act: inactive

Results for C=C1CC(COc2ccc3c(C)c(Cl)c(=O)oc3c2)(c2ccccc2)OC1=O (stereo not given) ?
MT1-MMP act inh: 5; DAGLB inh: 8; TMEM16A act: inactive

How did Cc1sc2cc3c(c(C(=O)c4ccccc4)[n+]2c1C)-c1cccc2cccc-3c12 do in these assays?
TMEM16A inh: 100*

Results for O=C(Cn1c(=O)c2cccn2c2cccnc21)N1CCN(c2ccc(Cl)cc2)CC1 ?
MT1-MMP act inh: -4; TMEM16A inh: inactive; DAGLB inh: -1; TMEM16A act: inactive

How did OC(CCN1CC2CCC(CC2)C1)(Cc1ccccc1)c1ccco1 (stereo not given) do in these assays?
MT1-MMP act inh: 3; DAGLB inh: 0; TMEM16A act: inactive

What do the screens show for `CCOCCOC(=O)c1[nH]c2c(c1C)C(=O)CC(c1ccc(OC)c(OC)c1)C2` (stereo not given)?
MT1-MMP act inh: -1; TMEM16A inh: inactive; DAGLB inh: 1; TMEM16A act: inactive

Results for CCN(CC(=O)Nc1ccc(N2CCOCC2)cc1)C(=O)Cc1ccccc1 ?
MT1-MMP act inh: 1; DAGLB inh: 0; TMEM16A act: -32*

What do the screens show for `N#Cc1ccccc1S(=O)(=O)N1CCN(C(=O)CCC2CCCC2)CC1`?
MT1-MMP act inh: -1; DAGLB inh: -2; TMEM16A act: -23*

What do the screens show for `COc1ccccc1-n1c(=O)c(C#N)c(-c2ccc([N+](=O)[O-])cc2)c2cc(C(=O)c3cc(F)ccc3O)cnc21`?
MT1-MMP act inh: 1; TMEM16A inh: inactive; DAGLB inh: 2; TMEM16A act: inactive

How did O=C(NCc1cccc(C(F)(F)F)c1)N1CCN(C(=O)c2ccccc2)CC1 do in these assays?
MT1-MMP act inh: 1; DAGLB inh: 1; TMEM16A act: inactive

Results for C#CCOCCOCCOCCNc1nc(N2CCN(C(=O)[C@H](CCC(=O)O)n3cc([C@@H](N)CCCCN)nn3)CC2)nc(N2CCN(C(=O)[C@H](CCCCN)n3cc([C@@H](N)CC(N)=O)nn3)CC2)n1 ?
MT1-MMP act inh: 2; DAGLB inh: 2; TMEM16A act: inactive

How did COc1ccc(OCCC(=O)OCC(=O)NCCC2=CCCCC2)cc1 do in these assays?
MT1-MMP act inh: 3; TMEM16A inh: inactive; DAGLB inh: -3; TMEM16A act: -34*

Results for Cc1ccc2nc(N(CCCN(C)C)C(=O)c3ccc(S(=O)(=O)N4CCc5ccccc5C4)cc3)sc2c1 ?
MT1-MMP act inh: -17; TMEM16A inh: inactive; DAGLB inh: 1; TMEM16A act: -5.3*

How did Cc1ccn2c(-c3csc(NCc4ccccc4)n3)c(C)nc2c1 do in these assays?
MT1-MMP act inh: -2; TMEM16A inh: 100*; DAGLB inh: 2; TMEM16A act: inactive

What do the screens show for `C#CCOCCOCCOCCNc1nc(N2CCN(C(=O)CCCCCCCCCCNC(=O)[C@H](CCCCN)n3cc(C[C@@H](C)CC)nn3)CC2)nc(N2CCN(C(=O)CCCCCCCCCCNC(=O)[C@H](CCCCN)n3cc(C[C@@H](C)CC)nn3)CC2)n1`?
MT1-MMP act inh: -7; TMEM16A inh: 25*; DAGLB inh: 4; TMEM16A act: -22*

What do the screens show for `CCN(CC(=O)Nc1c(F)cccc1F)C(=O)C1CCN(S(=O)(=O)c2ccccc2C(=O)OC)CC1`?
MT1-MMP act inh: -6; DAGLB inh: -4; TMEM16A act: inactive

How did CCOC(=O)/C(=N\Nc1ccc(Cl)cc1)c1csc(Nc2ccccc2)n1 do in these assays?
MT1-MMP act inh: 4; TMEM16A inh: 100*; DAGLB inh: -5; TMEM16A act: inactive

How did O=C(Cn1[nH]c(=O)c2ccccc2c1=O)Nc1cccc(S(=O)(=O)N2CCCCCC2)c1 do in these assays?
MT1-MMP act inh: 1; TMEM16A inh: 100*; DAGLB inh: -1; TMEM16A act: inactive

How did COc1ccc([C@@H]2[C@@H]3C(=O)N(C(C)(C)C)C(=O)[C@@H]3[C@]3(C)C(=O)N(c4cccc(Br)c4)C(=O)N23)cc1 do in these assays?
MT1-MMP act inh: -5; TMEM16A inh: inactive; DAGLB inh: 2; TMEM16A act: -11*

What do the screens show for `CCN(Cc1ccccc1)c1ccc(/C=N/N=C(N)N)cc1`?
MT1-MMP act inh: -13; TMEM16A inh: 100*; DAGLB inh: 4; TMEM16A act: inactive

What do the screens show for `Cc1cc(CCNC=O)c(C)c2c1oc1ccccc12`?
MT1-MMP act inh: -1; DAGLB inh: -3; TMEM16A act: inactive

Results for O=C(COc1ccc(Br)cc1)Nc1ccccc1N1CCCC1 ?
MT1-MMP act inh: -2; TMEM16A inh: inactive; DAGLB inh: -18; TMEM16A act: inactive

Results for COc1ccc(S(=O)(=O)Nc2ccc(Cc3ccncc3)cc2)cc1OC ?
MT1-MMP act inh: 0; TMEM16A inh: 25*; DAGLB inh: -1; TMEM16A act: inactive

How did CCN1C(=O)[C@H]2[C@@H](c3ccc(C)cc3)N[C@]3(CCCN(Cc4ccc(Cl)cc4)C3=O)[C@H]2C1=O do in these assays?
MT1-MMP act inh: 4; DAGLB inh: 7

How did CC[C@H](C)/C=C(C)/C=C/C(=O)Cc1cc(O)c(C)c(O)c1C=O do in these assays?
MT1-MMP act inh: 6; TMEM16A inh: inactive; DAGLB inh: 8; TMEM16A act: -13*

How did CC1=NN(c2ccc(C)cc2)C(=O)/C1=C\C=C\c1ccccc1 do in these assays?
MT1-MMP act inh: -9; TMEM16A inh: inactive; DAGLB inh: 11; TMEM16A act: inactive

What do the screens show for `COc1cccc(N=Nc2c(=O)[nH]n3c(=O)cc(C)[nH]c23)c1`?
MT1-MMP act inh: 1; TMEM16A inh: inactive; DAGLB inh: 5; TMEM16A act: -21*

From PubChem
